Data: ChEMBL document CHEMBL4765374, “8-Alkynyl-3-nitroimidazopyridines display potent antitrypanosomal activity against both T. b. brucei and cruzi” (Eur J Med Chem, 2020)
Values after ≈ are worked out from the molar mass of the structure shown.

Tests used:
[1] = Cytotoxicity against human HepG2 cells assessed as reduction in cell viability after 72 hrs by MTT assay; format: cell-based
Leishmania donovani [2] = assay: Antileishmanial activity against Leishmania donovani MHOM/IN/00/DEVI promastigotes assessed as inhibition of metabolic activity measured after 72 hrs by MTT assay; format: functional, organism-based
How it was run: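 L. donovani MHOM/IN/00/DEVI promastigotes grown in Schneider's medium with 20% FCS at 27 °C. Log-phase parasites at 10⁶/mL were exposed in duplicate to serial compound concentrations in DMSO (final <0.5%) for 72 h at 27 °C. MTT was added for 4 h and absorbance read at 570 nm. EC50 from non-linear regression, mean of at least three independent experiments.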

[3] = Selectivity index, ratio of CC50 for cytotoxicity against human HepG2 cells to EC50 for antileishmanial activity against Leishmania donovani MHOM/IN/00/DEVI promastigotes; format: toxicity, cell-based; settings: read-out: Selectivity Index
[4] = test system: Trypanosoma brucei brucei; assay: […] activity against Trypanosoma brucei brucei AnTat 1.9 measured after 74 hrs by Alamar blue assay; format: functional, organism-based; settings: AnTat 1.9, 74 h
How it was run: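 Bloodstream T. b. brucei AnTat 1.9 grown at 37 °C, 5% CO₂ in MEM with Earle's salts plus mercaptoethanol, L-cysteine, bathocuproine sulfate and 20% heat-inactivated horse serum. Seeded at 2000 parasites/100 µL and exposed in duplicate to compounds in DMSO for 69 h. Alamar Blue then added for 5 h, fluorescence read at ex 530/em 590 nm. EC50 by nonlinear regression from three independent experiments.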

[5] = Selectivity index, ratio of CC50 for human HepG2 cells to EC50 for Trypanosoma brucei brucei AnTat 1.9; format: toxicity; settings: read-out: Selectivity Index
Trypanosoma cruzi = assay: Antitrypanosomal activity against Trypanosoma cruzi trypomastigotes infected in African green monkey Vero cells incubated for 120 hrs measured on day 6 cells followed by trypomastigotes release by haemocytometer-based light microscopy; format: functional, organism-based
How it was run: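 Vero cells, grown 2 days, were infected with T. cruzi CL Brener trypomastigotes at 3:1 parasites to host cells. After 24 h, free parasites were washed off and compounds added (0.1 to 25 µM, 2 to 4-fold dilutions) for 120 h at 37 °C. Trypomastigotes released into the medium by day 6 were pelleted and counted by haemocytometer. EC50 by non-linear regression; two independent experiments, each in triplicate.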

THP-1 = assay: Cytotoxicity against human THP-1 cells assessed as reduction in cell viability after 72 hrs by MTT assay; format: functional
How it was run: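 THP-1 cells at 5×10⁴ cells/mL in complete RPMI were exposed in duplicate to compounds in DMSO (final <0.5%) for 72 h at 37 °C. MTT at 0.5 mg/mL for 2 h, formazan dissolved in DMSO, absorbance read at 570 nm with 630 nm reference. CC50 from the dose-response curve, mean of three independent experiments.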

Leishmania donovani [6] = assay: Antileishmanial activity against wild type Leishmania donovani BOB (MHOM/SD/62/1S-CL2D) promastigotes incubated for 72 hrs by resazurin dye based assay; format: functional, organism-based
How it was run: (§1)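 Clonal L. donovani LdBOB promastigotes grown at 26 °C in modified M199; NTR1- and NTR2-overexpressing lines maintained with nourseothricin (100 µg/mL). Triplicate 10 mL cultures seeded at 5×10^4 parasites/mL with drug for 72 h; 200 µL aliquots then given 50 µM resazurin, fluorescence (ex 528/em 590 nm) after 4 h more. EC50 from slope-factor equation; experiments repeated at least twice, mean plus standard deviation.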

Leishmania donovani [7] = assay: Antileishmanial activity against Leishmania donovani BOB (MHOM/SD/62/1S-CL2D) promastigotes overexpressing NTR1 incubated for 72 hrs by resazurin dye based assay; format: functional, organism-based; how it was run: as §1
Leishmania donovani [8] = assay: Antileishmanial activity against Leishmania donovani BOB (MHOM/SD/62/1S-CL2D) promastigotes overexpressing NTR2 incubated for 72 hrs by resazurin dye based assay; format: functional, organism-based; how it was run: as §1
[9] = test system: Trypanosoma brucei brucei; assay: Antitrypanosomal activity against bloodstream form of wild type Trypanosoma brucei brucei S427 trypomastigotes incubated for 72 hrs; format: functional, organism-based; settings: S427, 72 h
How it was run: (§2)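 Bloodstream-form T. brucei 'single marker' S427 cultured at 37 °C in HMI9-T with 2.5 µg/mL G418. The NTR1-overexpressing line was kept with 2.5 µg/mL phleomycin and induced with 1 µg/mL tetracycline 48 h before testing. Triplicate cultures seeded at 1×10^5 cells/mL with inhibitor. Cell densities counted after 72 h. EC50 from slope-factor equation.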

[10] = test system: Trypanosoma brucei brucei; assay: Antitrypanosomal activity against bloodstream form of Trypanosoma brucei brucei S427 trypomastigotes overexpressing NTR incubated for 72 hrs; format: functional, organism-based; settings: S427, 72 h; how it was run: as §2
[11] = Thermodynamic solubility of the compound in phosphate buffer at pH 7.4 by shake flask method; format: physicochemical; settings: read-out: Therm_solubility
How it was run: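 Miniaturized shake-flask method: a 20 mM DMSO stock was diluted into phosphate buffer pH 7.4 (n=3), sonicated and shaken for 24 h at room temperature, then centrifuged. Supernatant was mixed 1:1 with acetonitrile and quantified by UV spectrophotometry at the compound's λmax against a calibration curve.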

Albumin = Albumin (Homo sapiens, UniProt P02768); assay: Protein binding to human albumin by LC-MS analysis; format: ADME; settings: read-out: PB (converted)
Albumin, sequence (P02768 whole entry): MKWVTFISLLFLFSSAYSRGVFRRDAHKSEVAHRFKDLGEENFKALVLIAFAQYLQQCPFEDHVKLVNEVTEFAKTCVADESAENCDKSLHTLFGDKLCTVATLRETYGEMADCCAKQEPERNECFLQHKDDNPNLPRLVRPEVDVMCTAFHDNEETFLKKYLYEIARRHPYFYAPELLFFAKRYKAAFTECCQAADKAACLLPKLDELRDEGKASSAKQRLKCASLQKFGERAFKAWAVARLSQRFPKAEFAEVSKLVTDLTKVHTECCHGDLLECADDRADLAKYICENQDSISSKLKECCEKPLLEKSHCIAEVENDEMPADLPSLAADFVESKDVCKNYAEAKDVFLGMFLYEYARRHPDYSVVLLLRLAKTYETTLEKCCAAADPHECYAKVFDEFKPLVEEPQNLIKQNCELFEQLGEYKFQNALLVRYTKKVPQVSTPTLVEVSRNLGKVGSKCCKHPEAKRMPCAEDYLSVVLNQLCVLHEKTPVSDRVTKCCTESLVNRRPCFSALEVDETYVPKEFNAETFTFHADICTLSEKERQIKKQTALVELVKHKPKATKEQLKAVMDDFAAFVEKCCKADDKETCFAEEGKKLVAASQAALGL
How it was run: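 Plasma spiked with compound was dialysed at 37 °C in triplicate against phosphate buffer pH 7.2 for 4 h at 300 rpm. Both compartments were sampled and quantified by LC-MS using propranolol as internal standard. Unbound fraction taken from the plasma and buffer peak ratios; recovery checked with a non-incubated spiked plasma.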

[12] = Microsomal stability in CD-1 mouse liver microsomes assessed as half life measured after 40 mins in presence of NADPH by LC-MS/MS analysis; format: ADME, Microsome
How it was run: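 Female CD-1 mouse microsomes incubated in duplicate at 37 °C in 50 mM phosphate buffer, pH 7.4, with MgCl₂, NADP, glucose-6-phosphate and G6P dehydrogenase. […] Propranolol as reference.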

[13] = Effective permeability of the compound at pH 7.4 incubated for 4 hrs by PAMPA-BBB assay; format: ADME; settings: read-out: permeability
How it was run: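 Compound diluted from a 20 mM DMSO stock to 100 µM in Prisma HT buffer pH 7.4 and placed in the donor wells. Acceptor membrane coated with BBB-1 lipid, with Brain Sink Buffer in the acceptor wells. Plates incubated 4 h at room temperature without stirring, then read by UV-visible spectra to give Pe. Corticosterone and theophylline served as high and low permeability standards; n=6.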

[14] = Cmax in Swiss albino mouse at 100 mg/kg, po; format: ADME, organism-based; parameters: route oral, dose 100 mg/kg; settings: in vivo
How it was run: (§3)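 Female Swiss mice, 8 weeks, 30-32 g, given a single oral gavage at 100 mg/kg as a suspension in 5% Tween 80/95% carboxymethylcellulose 0.5% in water. Blood (100 µL) was extracted with ACN containing ornidazole as internal standard plus QuEChERS salts, then quantified by positive-ESI LC-MS/MS on a C8 column against whole-blood calibration standards (5 to 1,000 ng/mL).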

[15] = Tmax in Swiss albino mouse at 100 mg/kg, po; format: ADME, organism-based; settings: in vivo; how it was run: as §3
[16] = Half life in Swiss albino mouse plasma at 100 mg/kg, po; format: ADME, organism-based; how it was run: as §3
[17] = AUC (0 to infinity) in Swiss albino mouse at 100 mg/kg, po; format: ADME, organism-based; parameters: time infinity, route oral, dose 100 mg/kg; settings: in vivo; how it was run: as §3
[18] = Clearance in Swiss albino mouse at 100 mg/kg, po; format: ADME, organism-based; settings: in vivo; how it was run: as §3
[19] = Genotoxicity in Salmonella typhimurium at 0.25 mM incubated for 48 hrs by Ames test; format: toxicity; settings: salmonella enterica subsp. enterica serovar typhimurium, 250 µM
How it was run: (§4)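 Liquid pre-incubation Ames test using S. typhimurium TA97a, TA98, TA100 and TA102 grown overnight in nutrient broth. Cultures were incubated with compound (5-50 mM DMSO stock) and 4% S9 mix for 1 h at 37 °C, then plated in top agar on minimal agar for 48 h at 37 °C in the dark, in duplicate. Positive result: a two-fold rise in revertants over the spontaneous count. Benzo[a]pyrene with S9 as positive control.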

[20] = Genotoxicity in Salmonella typhimurium at 2.5 mM incubated for 48 hrs by Ames test; format: toxicity; settings: salmonella enterica subsp. enterica serovar typhimurium, 2500 µM; how it was run: as §4
HepG2 = assay: Genotoxicity in human HepG2 cells assessed as induction of DNA damage at 20 to 30 uM incubated for 2 to 72 hrs by alkaline comet assay; format: toxicity, cell-based; settings: hepg2, 30 µM, dose lower 20 µM, time lower 2 hrs, dose upper 30 µM, time upper 72 hrs
How it was run: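 HepG2 cells exposed for 2 or 72 h at 20 or 30 µM, then trypsinized and embedded in 0.7% low-melting agarose. Lysis 18 h at 4 °C, pH 10; alkaline electrophoresis (pH >13) for 24 min at 0.8 V/cm. Gels stained with SYBR Gold and imaged. % tail DNA is the median of 50 cells per deposit, three deposits per sample.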

[21] = Solubility of the compound in aqueous medium at highest dose; format: physicochemical; settings: buffer

## O=[N+]([O-])c1c(CS(=O)(=O)c2ccccc2)nc2c(C#CCCO)cc(Cl)cn12
[1]
  CC50 at 72 h: > 125000 nM
Leishmania donovani [2]
  EC50: 7400 nM
[3]
  selectivity ratio: > 16.9
[4]
  EC50: 70 nM
[5]
  selectivity ratio: > 1790
Trypanosoma cruzi
  EC50: 1200 nM
THP-1
  CC50: > 100000 nM
Leishmania donovani [6]
  EC50: 21400 nM
Leishmania donovani [7]
  EC50: 500 nM
Leishmania donovani [8]
  EC50: 24500 nM
[9]
  EC50: 124 nM
[10]
  EC50: 26.5 nM
[11]
  solubility thermodynamic: 70.7 µM (≈ 29.7 µg/mL)
Albumin
  fraction unbound: 0.015
[12]
  half-life: 16 min
[13]
  Papp at 4 h: 34.6 ×10⁻⁶ cm/s
[14]
  Cmax: 394 ng/mL
[15]
  Tmax: 49.8 min
[16]
  half-life: 601 min
[17]
  AUC(0-inf): 1430 ng·h/mL
[18]
  CL/F: 0.0407 mL/min
[19]
  Activity: Toxic
[20]
  Activity: Toxic
HepG2
  Activity: Non-Toxic
[21]
  solubility: Insoluble
